Source: PubChem BioAssay (several laboratories)
Measles CPE: protection of cells from measles virus; protection (pct of control), % at 4 µM; Measles virus-infected cells, CPE protection, absorbance; hit rate 1.5% among 140,000; AID 841; in the data active = protection mostly above about 24%, no sharp cut-off; inactive = mostly below about 26%
NPY Y1 blocker: antagonists of human neuropeptide Y receptor Y1 | HEK293-CNG Y1 cells, membrane potential fluorescence; NPY at EC95, then isoproterenol | inhibition, % at 3.6 µM | AID 1040 | P25929 | hit rate 1% among 200,000;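 active = inhibition above the campaign mean inhibition of all tested compounds plus 3 SD, cut at about 20% in these data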
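Assay system: HEK293 Y1/CNG channel cell line; Doses: single compound dose of 3.6 µM, 0.4% DMSO; Timing: dye 3 h, compound 60 min room temperature, stimulation 45 min; Technique: Membrane-potential fluorescent dye readout; Measure: % inhibition of NPY effect.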
NPY2 pot ag: potentiators or agonists of human neuropeptide Y receptor Y2 | AID 1359 | cells expressing NPY-Y2, potentiator/agonist read-out | activation, % at 3.6 µM | hit rate 0.45% among 220,000 | P49146; in the data active = activation above about 27%;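 also: cells stimulated with NPY near EC25 plus isoproterenol at EC100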
NPY-Y2 antag: blocks the human neuropeptide Y Y2 receptor; P49146; NPY-Y2 expressing cells, antagonist mode; inhibition, % at 2.7 µM; hit rate 0.99% among 140,000; AID 793; in the data active = inhibition above about 17%
MDM2 E3 inh: blocks human Mdm2 ubiquitin ligase activity; cell-based MDM2 ubiquitination luciferase reporter, 2 h; 0 = plate control, 100 = twice control, blank-subtracted; signal enhancement, % at 5 µM; hit rate 0.11% among 210,000; AID 1230;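 active = signal enhancement of 30% or more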;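 also: luminescence tracks abundance of the self-degrading MDM2-luciferase fusion protein; higher signal means inhibition of MDM2 E3 ligase activity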
Target sequence (Q00987 whole entry, looked up, the tested form may be a part): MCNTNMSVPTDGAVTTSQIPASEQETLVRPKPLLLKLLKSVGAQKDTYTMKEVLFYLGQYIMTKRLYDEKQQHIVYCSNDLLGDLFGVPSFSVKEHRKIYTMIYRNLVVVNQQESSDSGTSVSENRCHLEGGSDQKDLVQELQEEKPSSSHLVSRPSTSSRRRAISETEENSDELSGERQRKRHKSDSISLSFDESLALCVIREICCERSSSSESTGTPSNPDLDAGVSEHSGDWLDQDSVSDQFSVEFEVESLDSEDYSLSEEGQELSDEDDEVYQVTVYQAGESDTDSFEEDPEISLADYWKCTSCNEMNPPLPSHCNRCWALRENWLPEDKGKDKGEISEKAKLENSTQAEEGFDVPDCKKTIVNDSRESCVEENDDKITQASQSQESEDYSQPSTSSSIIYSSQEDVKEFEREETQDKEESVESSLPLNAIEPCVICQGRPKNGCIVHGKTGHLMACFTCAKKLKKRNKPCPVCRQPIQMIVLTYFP
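Material: stable MDM2–luciferase fusion reporter cells / Quantity: 2000 cells/well / Dosing: single 5 µM compound dose, 0.2% final DMSO / Buffer or medium: DMEM / Schedule: 4 h cell settling then 2 h compound exposure, 37 °C / Detection: luminescence with SteadyLite reagent, 15 min at room temperature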
NPY1 pot ag: potentiators or agonists of human neuropeptide Y receptor Y1 | P25929 | NPY-Y1 expressing cells, potentiator/agonist activation | activation, % at 3.6 µM | hit rate 0.37% among 220,000 | AID 1304; in the data active = activation above about 33%, passing the limit was not always enough;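 also: cells stimulated with NPY at EC10 then isoproterenol at EC100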
NPY1 antag ctr: counter-screen for NPY-Y2 antagonists: human NPY-Y1 antagonism. shares compounds with NPY-Y2 antag. cell-based NPY-Y1 antagonism counterscreen. inhibition, % at 3.6 µM. hit rate 19% among 710. AID 1256; in the data active = inhibition above about 20%;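 also: cells challenged with NPY then isoproterenol with cAMP sensed through a CNG channel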
NPY-Y2 ant conf: human NPY-Y2 antagonism, confirmation. hit rate 32% among 710. shares compounds with NPY-Y2 antag. AID 1257. inhibition, % at 2.8 µM. HEK293 NPY-Y2 CNG channel, membrane potential fluorescence;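 active = mean inhibition of triplicate wells above the hit cutoff set in the primary screen, cut at about 17% in these data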
Each line names hits and unclear results; the compound was inactive in the other large screens (follow-up assays come after a bar, where shown). A selection: hits, their analogues and other compounds. The true share with any hit is near 2.8%.

COc1ccc(CN(C)Cc2nc3scc(-c4ccccc4)c3c(=O)[nH]2)cc1OC	none
CN(C)c1ccc(/C=C2\SC(=O)N(CC(O)Cn3c4ccccc4c4ccccc43)C2=O)cc1 (stereo unspecified)	NPY-Y2 antag 21 | NPY1 antag ctr 26 | NPY-Y2 ant conf inactive
Cc1cc(C)c(-c2cc(C)nc3ncnn23)c(C)c1	none (no result: Measles CPE, NPY-Y2 antag)
CCOCCCn1c(=N)c(C(=O)NCc2ccc3c(c2)OCO3)cc2c(=O)n3ccccc3nc21	NPY-Y2 antag 23 | NPY1 antag ctr inactive | NPY-Y2 ant conf inactive
O=C(Nc1ccccc1Cl)C1C2CCC3C(CCC21)C3(Cl)Cl (stereo unspecified)	NPY-Y2 antag 18 | NPY1 antag ctr inactive | NPY-Y2 ant conf inactive
Cc1ccc(Cc2nnc3n(-c4ccccc4)nc(C(=O)c4ccccc4)n3c2=O)cc1	NPY-Y2 antag 17 (no result: MDM2 E3 inh) | NPY1 antag ctr 40 | NPY-Y2 ant conf 67
O=c1c2ccccc2nc(-c2ccco2)n1Cc1ccccc1	none
O=C(O)C[C@@H]1C(=O)O[C@@H]2C(COC(=O)c3cc(O)c(O)c(O)c3)O[C@@H](OC(=O)c3cc(O)c(O)c(O)c3)[C@@H](OC(=O)c3cc(O)c(O)c4c3[C@H]1[C@H](O)C(=O)O4)[C@H]2OC(=O)c1cc(O)c(O)c(O)c1 (stereo partly specified)	none (no result: Measles CPE, NPY Y1 blocker, NPY2 pot ag, NPY-Y2 antag, NPY1 pot ag)
CCSc1nc2ccc(OC)cc2cc1C#N	NPY-Y2 antag 21 | NPY1 antag ctr inactive | NPY-Y2 ant conf 20
Cc1ccc(S(=O)(=O)N2CCOCC2)cc1C(=O)NC(=S)N1CC(C)OC(C)C1 (stereo unspecified)	none (no result: Measles CPE, NPY Y1 blocker, NPY-Y2 antag)
Cc1cc(C)n(-c2nnc(C)n2/N=C/c2ccccc2OCc2ccccc2Cl)n1	NPY-Y2 antag 18 | NPY1 antag ctr 20 | NPY-Y2 ant conf inactive
CCOC(=O)c1cc2c(=O)n3ccccc3nc2n(CCCOC)c1=NC(C)=O	NPY-Y2 antag 21 | NPY1 antag ctr inactive | NPY-Y2 ant conf inactive
c1ccc(-c2oc3ncnc(NCCCN4CCOCC4)c3c2-c2ccccc2)cc1	NPY-Y2 antag 18 | NPY1 antag ctr inactive | NPY-Y2 ant conf inactive
CC1=CC(=C(C#N)c2nc3ccccc3s2)C=C(C)N1CC1CCCO1 (stereo unspecified)	none (no result: Measles CPE, NPY-Y2 antag)
CCN(CC)C(=O)Oc1ccc2ccccc2c1Br	none (no result: Measles CPE, NPY-Y2 antag)
O=C(c1ccccc1)N(Cc1cccnc1)C1(C(=O)Nc2ccccc2)CCCCC1	NPY-Y2 antag 19 | NPY1 antag ctr inactive | NPY-Y2 ant conf inactive
O=C(COc1ccccc1)Nc1cc(C(F)(F)F)ccc1N1CCCC1	NPY-Y2 antag 20 | NPY1 antag ctr 27 | NPY-Y2 ant conf inactive
CCC(c1nnnn1C1CCCCC1)N1CCN(C2CCCC2)CC1 (stereo unspecified)	NPY-Y2 antag 27 | NPY1 antag ctr inactive | NPY-Y2 ant conf inactive
CCCc1nnc(NC(=O)CCC(=O)N2CCN(C3c4ccccc4-c4ccccc43)CC2)s1	none
CN(C)CCCNC(=O)/C(=C\c1ccc(-c2ccc(Br)cc2)o1)NC(=O)c1ccccc1	none
Cc1cc(C)c[n+](-c2[nH]c(=O)sc2/C=N/N=C(\N)[S-])c1	none (no result: Measles CPE, NPY-Y2 antag)
C/C(=N/NS(C)(=O)=O)c1ccc2ccccc2c1	NPY-Y2 antag 17 | NPY1 antag ctr inactive | NPY-Y2 ant conf inactive
O=C(O)CSc1nnc(-c2ccc3c(c2)OCO3)o1	NPY-Y2 antag 31 | NPY1 antag ctr inactive | NPY-Y2 ant conf 18
C#CCn1c(=NC(=O)c2cccs2)sc2cccc(OC)c21	NPY-Y2 antag 23 | NPY1 antag ctr inactive | NPY-Y2 ant conf inactive
COc1ccc(NC(=O)C2CCC(C(C)(C)C)CC2)cc1S(=O)(=O)N1CCCCC1 (stereo unspecified)	NPY-Y2 antag 21 | NPY1 antag ctr inactive | NPY-Y2 ant conf inactive
COc1ccc(NC(=O)c2n[nH]c(=O)c3ccccc23)cc1S(=O)(=O)N1CCCCC1	NPY-Y2 antag 27 | NPY1 antag ctr inactive | NPY-Y2 ant conf 19
CC(=O)c1cccc(NC(=O)COC(=O)c2n[nH]c3ccccc23)c1	none (no result: Measles CPE, NPY-Y2 antag)
O=C(OCC1CC(c2ccccc2)=NO1)c1ccc(Br)cc1 (stereo unspecified)	NPY-Y2 antag 18 | NPY1 antag ctr inactive | NPY-Y2 ant conf inactive
Cc1c(NC(=O)C(Sc2ccccc2)c2ccccc2)cccc1[N+](=O)[O-] (stereo unspecified)	NPY-Y2 antag 18 | NPY1 antag ctr inactive | NPY-Y2 ant conf inactive
CCCCOc1ccc(CC2CCC(=O)NC2=O)cc1 (stereo unspecified)	none (no result: Measles CPE, NPY-Y2 antag)
c1ccc(-c2nc(CSc3nnc(-c4cccs4)o3)cs2)cc1	NPY-Y2 antag 20 | NPY1 antag ctr inactive | NPY-Y2 ant conf 20
O=C(NCCNS(=O)(=O)c1ccc(Cl)cc1)c1cc(OCC(F)(F)F)ccc1OCC(F)(F)F	NPY-Y2 antag 38 | NPY1 antag ctr inactive | NPY-Y2 ant conf inactive
O=C(Cc1ccc(Br)cc1)OCC(=O)c1ccc2c(c1)OCCO2	NPY-Y2 antag 17 | NPY1 antag ctr inactive | NPY-Y2 ant conf inactive
COc1cccc(C2C(C(=O)OCc3ccccc3)=C(C)Nc3ncnn32)c1OC (stereo unspecified)	none
C=CCN(CC=C)C(=O)Nc1cc(OC)ccc1OC	none (no result: Measles CPE, NPY Y1 blocker, NPY-Y2 antag)
CC(C)OC(=O)CSc1nnc(-c2ccccc2)n1N	none
CCCCNC(=O)C1C2C=CC3(CN(Cc4ccc(C)cc4)C(=O)C13)O2 (stereo unspecified)	none
CNCCCCOc1ccccc1Cc1ccccc1	none (no result: Measles CPE, NPY-Y2 antag, MDM2 E3 inh)
O=C(CCN1C(=O)c2ccc([N+](=O)[O-])cc2C1=O)Nc1ccccc1C(=O)O	none (no result: Measles CPE, NPY Y1 blocker, NPY-Y2 antag)
COc1cc(/C=C/C(=O)NNc2c(F)c(F)cc(F)c2F)ccc1OC(F)F	none
COC(=O)C1=C(C(=O)OC)SC2(S1)C(C(=O)OC)=C(C(=O)OC)SC1=C2c2cccc(C)c2NC1(C)C	NPY-Y2 antag 18 (no result: MDM2 E3 inh) | NPY1 antag ctr inactive | NPY-Y2 ant conf 33
N#C/C(=C\c1cn(Cc2ccc(F)cc2)c2ccccc12)C(=O)NCc1ccco1	NPY-Y2 antag 18 | NPY1 antag ctr inactive | NPY-Y2 ant conf inactive
COc1ccc(CC(=O)NNc2ncnc3c2cnn3-c2ccc(C)cc2)cc1OC	none
Cc1cccc(C)c1NC(=O)CCCSc1nnc(-c2ccc(Cl)cc2)n1-c1ccccc1	NPY-Y2 antag 18 | NPY1 antag ctr inactive | NPY-Y2 ant conf inactive
Cc1ccc2c(c1)N(C(C)C(=O)NCc1ccc3c(c1)OCO3)C(=O)CO2 (stereo unspecified)	none (no result: Measles CPE, NPY Y1 blocker, NPY-Y2 antag, MDM2 E3 inh)
CCOC(=O)C1=C(C)NC2=C(C(=O)C(C(=O)OCC)C(c3ccccc3OC)C2)C1c1ccccn1 (stereo unspecified)	none
C=CCNC(=O)c1onc(CSc2ccccc2F)c1C(=O)O	NPY-Y2 antag 18 | NPY1 antag ctr inactive | NPY-Y2 ant conf inactive
Cc1ccc(C(C(=O)NC2CCCCC2)N(Cc2cccnc2)C(=O)C2COc3ccccc3O2)o1 (stereo unspecified)	NPY-Y2 antag 25 | NPY1 antag ctr inactive | NPY-Y2 ant conf inactive
CCc1cccc(C)c1NC(=O)c1cc(C)oc1C	none
C=CCNc1nc(N2CCCC2)nc2ccccc12	NPY-Y2 antag 20 | NPY1 antag ctr inactive | NPY-Y2 ant conf 19
O=C(c1ccccc1)N1CCN(C(=O)c2ccncc2)CC1	none (no result: Measles CPE, MDM2 E3 inh)
